Tested on: HEK-293T
Experiment: Multiplex assay against HEK293T;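 on Population Tubulin-Different-Phenotype (%): share of the cells with healthy nuclei that show this phenotype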
Type: toxicity, cell-based
Details: human
In short: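 At seeding, live cells were stained with Hoechst33342, BioTracker Green Microtubule Cytoskeleton Dye, MitoTracker Red and Annexin V Alexa Fluor 680. After compound addition they were imaged on a CQ1 microscope at 37°C and 5% CO2, and CellPathfinder machine-learning gating sorted them into Hoechst high-intensity objects or normal cells, with normal cells further split into healthy, pyknosed or fragmented nuclei and pyknosed cells into mitotic or apoptotic. Tubulin, mitochondrial-mass and membrane-permeability phenotypes are given as per cents of cells with healthy nuclei.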

[1] = 12 h, 1 µM, compound concentration 1 uM, replicate 1
[2] = 12 h, 1 µM, compound concentration 1 uM, replicate 2
[3] = 12 h, 10 µM, compound concentration 10 uM, replicate 1
[4] = 12 h, 10 µM, compound concentration 10 uM, replicate 2
[5] = 24 h, 1 µM, compound concentration 1 uM, replicate 1
[6] = 24 h, 1 µM, compound concentration 1 uM, replicate 2
[7] = 24 h, 10 µM, compound concentration 10 uM, replicate 1
[8] = 24 h, 10 µM, compound concentration 10 uM, replicate 2
[9] = 48 h, 1 µM, compound concentration 1 uM, replicate 1
[10] = 48 h, 1 µM, compound concentration 1 uM, replicate 2
[11] = 48 h, 10 µM, compound concentration 10 uM, replicate 1
[12] = 48 h, 10 µM, compound concentration 10 uM, replicate 2

Question: With `CCc1ccc(OCc2ccccc2C(=O)Nc2ccc3nc(C)cc(N)c3c2)cc1.Cl` as the molecule, how does the “Population Apoptotic (%)” value [1] read?
Answer: 84%

Question: What about the “Population Fragmented Nuclei (%)” value [1] of the same molecule?
Answer: 28%

Question: What about the “Population Healthy Nuclei (%)” value [1] of the same molecule?
Answer: 7%

Question: And the “Population Hoechst High Intensity Objects (%)” value [1]?
Answer: 18%

Question: What about the “Population Membrane Permeable-Phenotype (%)” value [1] of the same molecule?
Answer: 33%

Question: What about the “Population Mitochondria Different-Phenotype (%)” value [1] of the same molecule?
Answer: 100%

Question: What about the “Population Mitotic Cells (%)” value [1] of the same molecule?
Answer: 15%

Question: And the “Population Normal (%)” value [1]?
Answer: 81%

Question: What about the “Population Pyknosed Nuclei (%)” value [1] of the same molecule?
Answer: 64%

Question: And the “Population Tubulin-Different-Phenotype (%)” value [1]?
Answer: 66%

Question: And the “Total Cell Count” value [1]?
Answer: 156

Question: What about the “Population Apoptotic (%)” value [2] of the same molecule?
Answer: 73%

Question: What about the “Population Fragmented Nuclei (%)” value [2] of the same molecule?
Answer: 8%

Question: And the “Population Healthy Nuclei (%)” value [2]?
Answer: 12%

Question: And the “Population Hoechst High Intensity Objects (%)” value [2]?
Answer: 14%

Question: And the “Population Membrane Permeable-Phenotype (%)” value [2]?
Answer: 0%

Question: What about the “Population Mitochondria Different-Phenotype (%)” value [2] of the same molecule?
Answer: 93%

Question: And the “Population Mitotic Cells (%)” value [2]?
Answer: 26%

Question: What about the “Population Normal (%)” value [2] of the same molecule?
Answer: 85%

Question: And the “Population Pyknosed Nuclei (%)” value [2]?
Answer: 79%

Question: What about the “Population Tubulin-Different-Phenotype (%)” value [2] of the same molecule?
Answer: 73%

Question: What about the “Total Cell Count” value [2] of the same molecule?
Answer: 146

Question: What about the “Population Apoptotic (%)” value [3] of the same molecule?
Answer: 50%

Question: And the “Population Fragmented Nuclei (%)” value [3]?
Answer: 19%

Question: And the “Population Healthy Nuclei (%)” value [3]?
Answer: 0%

Question: What about the “Population Hoechst High Intensity Objects (%)” value [3] of the same molecule?
Answer: 24%

Question: And the “Population Membrane Permeable-Phenotype (%)” value [3]?
Answer: 0%

Question: What about the “Population Mitochondria Different-Phenotype (%)” value [3] of the same molecule?
Answer: 0%

Question: And the “Population Mitotic Cells (%)” value [3]?
Answer: 50%

Question: And the “Population Normal (%)” value [3]?
Answer: 75%

Question: What about the “Population Pyknosed Nuclei (%)” value [3] of the same molecule?
Answer: 80%

Question: And the “Population Tubulin-Different-Phenotype (%)” value [3]?
Answer: 0%

Question: And the “Total Cell Count” value [3]?
Answer: 144

Question: What about the “Population Apoptotic (%)” value [4] of the same molecule?
Answer: 62%

Question: And the “Population Fragmented Nuclei (%)” value [4]?
Answer: 18%

Question: And the “Population Healthy Nuclei (%)” value [4]?
Answer: 30%

Question: And the “Population Hoechst High Intensity Objects (%)” value [4]?
Answer: 35%

Question: What about the “Population Membrane Permeable-Phenotype (%)” value [4] of the same molecule?
Answer: 11%

Question: And the “Population Mitochondria Different-Phenotype (%)” value [4]?
Answer: 8%

Question: What about the “Population Mitotic Cells (%)” value [4] of the same molecule?
Answer: 37%

Question: What about the “Population Normal (%)” value [4] of the same molecule?
Answer: 64%

Question: What about the “Population Pyknosed Nuclei (%)” value [4] of the same molecule?
Answer: 51%

Question: And the “Population Tubulin-Different-Phenotype (%)” value [4]?
Answer: 41%

Question: And the “Total Cell Count” value [4]?
Answer: 175

Question: What about the “Population Apoptotic (%)” value [5] of the same molecule?
Answer: 85%

Question: What about the “Population Fragmented Nuclei (%)” value [5] of the same molecule?
Answer: 18%

Question: And the “Population Hoechst High Intensity Objects (%)” value [5]?
Answer: 19%

Question: What about the “Population Mitochondria Different-Phenotype (%)” value [5] of the same molecule?
Answer: 90%

Question: And the “Population Mitotic Cells (%)” value [5]?
Answer: 14%

Question: And the “Population Normal (%)” value [5]?
Answer: 80%

Question: What about the “Population Pyknosed Nuclei (%)” value [5] of the same molecule?
Answer: 72%

Question: What about the “Population Tubulin-Different-Phenotype (%)” value [5] of the same molecule?
Answer: 81%

Question: And the “Total Cell Count” value [5]?
Answer: 152

Question: What about the “Population Apoptotic (%)” value [6] of the same molecule?
Answer: 80%

Question: And the “Population Fragmented Nuclei (%)” value [6]?
Answer: 10%

Question: What about the “Population Healthy Nuclei (%)” value [6] of the same molecule?
Answer: 9%

Question: What about the “Population Hoechst High Intensity Objects (%)” value [6] of the same molecule?
Answer: 15%

Question: What about the “Population Membrane Permeable-Phenotype (%)” value [6] of the same molecule?
Answer: 0%

Question: What about the “Population Mitochondria Different-Phenotype (%)” value [6] of the same molecule?
Answer: 100%

Question: And the “Population Mitotic Cells (%)” value [6]?
Answer: 20%

Question: And the “Population Normal (%)” value [6]?
Answer: 84%

Question: And the “Population Pyknosed Nuclei (%)” value [6]?
Answer: 79%

Question: And the “Population Tubulin-Different-Phenotype (%)” value [6]?
Answer: 100%

Question: What about the “Total Cell Count” value [6] of the same molecule?
Answer: 141

Question: What about the “Population Apoptotic (%)” value [7] of the same molecule?
Answer: 44%

Question: What about the “Population Fragmented Nuclei (%)” value [7] of the same molecule?
Answer: 20%

Question: What about the “Population Healthy Nuclei (%)” value [7] of the same molecule?
Answer: 0%

Question: And the “Population Hoechst High Intensity Objects (%)” value [7]?
Answer: 22%

Question: What about the “Population Membrane Permeable-Phenotype (%)” value [7] of the same molecule?
Answer: 0%

Question: What about the “Population Mitochondria Different-Phenotype (%)” value [7] of the same molecule?
Answer: 100%

Question: And the “Population Mitotic Cells (%)” value [7]?
Answer: 55%

Question: And the “Population Normal (%)” value [7]?
Answer: 77%

Question: What about the “Population Pyknosed Nuclei (%)” value [7] of the same molecule?
Answer: 79%

Question: And the “Total Cell Count” value [7]?
Answer: 135

Question: And the “Population Apoptotic (%)” value [8]?
Answer: 42%

Question: What about the “Population Fragmented Nuclei (%)” value [8] of the same molecule?
Answer: 28%

Question: What about the “Population Healthy Nuclei (%)” value [8] of the same molecule?
Answer: 21%

Question: What about the “Population Hoechst High Intensity Objects (%)” value [8] of the same molecule?
Answer: 26%

Question: And the “Population Membrane Permeable-Phenotype (%)” value [8]?
Answer: 18%

Question: And the “Population Mitochondria Different-Phenotype (%)” value [8]?
Answer: 18%

Question: And the “Population Mitotic Cells (%)” value [8]?
Answer: 57%

Question: And the “Population Normal (%)” value [8]?
Answer: 73%

Question: And the “Population Pyknosed Nuclei (%)” value [8]?
Answer: 50%

Question: And the “Population Tubulin-Different-Phenotype (%)” value [8]?
Answer: 100%

Question: And the “Total Cell Count” value [8]?
Answer: 103

Question: What about the “Population Apoptotic (%)” value [9] of the same molecule?
Answer: 85%

Question: And the “Population Fragmented Nuclei (%)” value [9]?
Answer: 26%

Question: And the “Population Healthy Nuclei (%)” value [9]?
Answer: 2%

Question: What about the “Population Hoechst High Intensity Objects (%)” value [9] of the same molecule?
Answer: 22%

Question: What about the “Population Mitochondria Different-Phenotype (%)” value [9] of the same molecule?
Answer: 66%

Question: What about the “Population Mitotic Cells (%)” value [9] of the same molecule?
Answer: 14%

Question: And the “Population Normal (%)” value [9]?
Answer: 77%

Question: What about the “Population Pyknosed Nuclei (%)” value [9] of the same molecule?
Answer: 70%

Question: And the “Population Tubulin-Different-Phenotype (%)” value [9]?
Answer: 66%

Question: And the “Total Cell Count” value [9]?
Answer: 155

Question: And the “Population Apoptotic (%)” value [10]?
Answer: 92%

Question: What about the “Population Fragmented Nuclei (%)” value [10] of the same molecule?
Answer: 14%

Question: And the “Population Healthy Nuclei (%)” value [10]?
Answer: 11%

Question: And the “Population Hoechst High Intensity Objects (%)” value [10]?
Answer: 11%

Question: What about the “Population Membrane Permeable-Phenotype (%)” value [10] of the same molecule?
Answer: 0%

Question: What about the “Population Mitochondria Different-Phenotype (%)” value [10] of the same molecule?
Answer: 84%

Question: What about the “Population Mitotic Cells (%)” value [10] of the same molecule?
Answer: 7%

Question: What about the “Population Normal (%)” value [10] of the same molecule?
Answer: 88%

Question: And the “Population Pyknosed Nuclei (%)” value [10]?
Answer: 73%

Question: And the “Population Tubulin-Different-Phenotype (%)” value [10]?
Answer: 84%

Question: What about the “Total Cell Count” value [10] of the same molecule?
Answer: 124

Question: And the “Population Apoptotic (%)” value [11]?
Answer: 49%

Question: What about the “Population Fragmented Nuclei (%)” value [11] of the same molecule?
Answer: 20%

Question: And the “Population Healthy Nuclei (%)” value [11]?
Answer: 0%

Question: What about the “Population Hoechst High Intensity Objects (%)” value [11] of the same molecule?
Answer: 22%

Question: What about the “Population Membrane Permeable-Phenotype (%)” value [11] of the same molecule?
Answer: 0%

Question: What about the “Population Mitochondria Different-Phenotype (%)” value [11] of the same molecule?
Answer: 0%

Question: And the “Population Mitotic Cells (%)” value [11]?
Answer: 50%

Question: And the “Population Normal (%)” value [11]?
Answer: 77%

Question: And the “Population Pyknosed Nuclei (%)” value [11]?
Answer: 79%

Question: And the “Population Tubulin-Different-Phenotype (%)” value [11]?
Answer: 0%

Question: What about the “Total Cell Count” value [11] of the same molecule?
Answer: 132

Question: What about the “Population Apoptotic (%)” value [12] of the same molecule?
Answer: 33%

Question: What about the “Population Fragmented Nuclei (%)” value [12] of the same molecule?
Answer: 31%

Question: What about the “Population Healthy Nuclei (%)” value [12] of the same molecule?
Answer: 50%

Question: What about the “Population Hoechst High Intensity Objects (%)” value [12] of the same molecule?
Answer: 40%

Question: And the “Population Membrane Permeable-Phenotype (%)” value [12]?
Answer: 13%

Question: And the “Population Mitochondria Different-Phenotype (%)” value [12]?
Answer: 28%

Question: And the “Population Mitotic Cells (%)” value [12]?
Answer: 66%

Question: What about the “Population Normal (%)” value [12] of the same molecule?
Answer: 59%

Question: And the “Population Pyknosed Nuclei (%)” value [12]?
Answer: 17%

Question: And the “Population Tubulin-Different-Phenotype (%)” value [12]?
Answer: 64%

Question: What about the “Total Cell Count” value [12] of the same molecule?
Answer: 176
